Measured values: ChEMBL document CHEMBL3112486, “Novel class of benzoic acid ester derivatives as potent PDE4 inhibitors for inhaled administration in the treatment of respiratory diseases” (J Med Chem, 2014)

Target: T1, Phosphodiesterase 4 (Homo sapiens, UniProt P27815+Q08499+Q07343+Q08493)
Assay: Inhibition of PDE4 activity in human PBMC assessed as inhibition of LPS-induced TNFalpha release after 18 hrs by ELISA
Details: not given
Method in brief: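 Human PBMCs plated at 10^5 cells/well in RPMI 1640 without phenol red plus 10% FBS, at 37 °C, 5% CO2. Compound added at 10^-15 to 10^-6 M (final DMSO 0.2%), with E. coli LPS at 3 ng/mL final, for 18 h. TNFα in supernatant measured by paired-antibody ELISA. IC50 from four-parameter logistic nonlinear regression, reported with 95% confidence intervals.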

Row | SMILES | IC50
1 | CS(=O)(=O)Nc1cc(C(=O)O[C@@H](Cc2c(Cl)c[n+]([O-])cc2Cl)c2ccc(OC(F)F)c(OCC3CC3)c2)ccc1OCc1ccccc1 | 0.53 nM
2 | COc1ccc(C(=O)O[C@@H](Cc2c(Cl)c[n+]([O-])cc2Cl)c2ccc(OC(F)F)c(OCC3CC3)c2)cc1OCC1CC1 | 0.04 nM
3 | COc1cc(NS(C)(=O)=O)cc(C(=O)O[C@@H](Cc2c(Cl)c[n+]([O-])cc2Cl)c2ccc(OC(F)F)c(OCC3CC3)c2)c1 | 0.13 nM
4 | COc1ccc(C(=O)O[C@@H](Cc2c(Cl)c[n+]([O-])cc2Cl)c2ccc(OC(F)F)c(OCC3CC3)c2)cc1 | 0.47 nM
5 | CS(=O)(=O)Nc1ccc(C(=O)O[C@@H](Cc2c(Cl)c[n+]([O-])cc2Cl)c2ccc(OC(F)F)c(OCC3CC3)c2)cc1CO | 1.05 nM
6 | Cc1ccc(C(=O)O[C@@H](Cc2c(Cl)c[n+]([O-])cc2Cl)c2ccc(OC(F)F)c(OCC3CC3)c2)cc1 | 0.66 nM
7 | Nc1ccc(C(=O)O[C@@H](Cc2c(Cl)c[n+]([O-])cc2Cl)c2ccc(OC(F)F)c(OCC3CC3)c2)cc1OCC1CC1 | 0.11 nM
8 | COc1ccc(C(=O)O[C@@H](Cc2c(Cl)c[n+]([O-])cc2Cl)c2ccc(OC(F)F)c(OCC3CC3)c2)cc1OC | 0.12 nM
9 | COc1ccc(C(=O)O[C@@H](Cc2c(Cl)c[n+]([O-])cc2Cl)c2ccc(OC(F)F)c(OCC3CC3)c2)cc1O | 0.75 nM
10 | COc1ccc(C(=O)O[C@@H](Cc2c(Cl)c[n+]([O-])cc2Cl)c2ccc(OC(F)F)c(OCC3CC3)c2)c(NS(C)(=O)=O)c1 | > 60 nM
11 | CS(=O)(=O)Nc1ccc(C(=O)O[C@@H](Cc2c(Cl)c[n+]([O-])cc2Cl)c2ccc(OC(F)F)c(OCC3CC3)c2)cc1OCc1ccccc1 | 0.99 nM
12 | CS(=O)(=O)Nc1ccc(C(=O)O[C@@H](Cc2c(Cl)c[n+]([O-])cc2Cl)c2ccc(OC(F)F)c(OCC3CC3)c2)cc1 | 0.13 nM
13 | Cc1cc(C(=O)O[C@@H](Cc2c(Cl)c[n+]([O-])cc2Cl)c2ccc(OC(F)F)c(OCC3CC3)c2)ccc1NS(C)(=O)=O | 0.41 nM
14 | [O-][n+]1cc(Cl)c(C[C@H](O)c2ccc(OC(F)F)c(OCC3CC3)c2)c(Cl)c1 | 479 nM
15 | O=C(O[C@@H](Cc1c(Cl)c[n+]([O-])cc1Cl)c1ccc(OC(F)F)c(OCC2CC2)c1)c1ccc(C(=O)O)c(OCC2CC2)c1 | 0.3 nM
16 | CS(=O)(=O)Nc1cccc(C(=O)O[C@@H](Cc2c(Cl)c[n+]([O-])cc2Cl)c2ccc(OC(F)F)c(OCC3CC3)c2)c1OCC1CC1 | 1.31 nM
17 | COc1cc(C(=O)O[C@@H](Cc2c(Cl)c[n+]([O-])cc2Cl)c2ccc(OC(F)F)c(OCC3CC3)c2)ccc1NS(C)(=O)=O | 0.38 nM

Target: T1, Phosphodiesterase 4
Assay: Inhibition of PDE4 isolated from human U937 cells assessed as […] by LANCE assay
Format: cell-free
Details: u-937

Row | SMILES | IC50
18 | O=C(OC(Cc1c(Cl)cncc1Cl)c1ccc(OC(F)F)c(OCC2CC2)c1)c1ccccc1 (racemic) | 1.14 nM
19 | CC(=O)OC(Cc1c(Cl)cncc1Cl)c1ccc(OC(F)F)c(OCC2CC2)c1 (racemic) | 4.09 nM
20 | O=C(O/C(=C\c1c(Cl)cncc1Cl)c1ccc(OC(F)F)c(OCC2CC2)c1)c1ccc(OC(F)F)c(OCC2CC2)c1 | 1.18 nM
21 | O=C(CCCc1ccccc1)OC(Cc1c(Cl)cncc1Cl)c1ccc(OC(F)F)c(OCC2CC2)c1 (racemic) | 1.34 nM
22 | O=C(O[C@H](Cc1c(Cl)cncc1Cl)c1ccc(OC(F)F)c(OCC2CC2)c1)c1ccc(OC(F)F)c(OCC2CC2)c1 | 44 nM
23 | CS(=O)(=O)Nc1cc(C(=O)O[C@@H](Cc2c(Cl)c[n+]([O-])cc2Cl)c2ccc(OC(F)F)c(OCC3CC3)c2)ccc1OCc1ccccc1 | 0.32 nM
24 | COc1ccc(C(=O)O[C@@H](Cc2c(Cl)c[n+]([O-])cc2Cl)c2ccc(OC(F)F)c(OCC3CC3)c2)cc1OCC1CC1 | 0.05 nM
25 | COc1cc(NS(C)(=O)=O)cc(C(=O)O[C@@H](Cc2c(Cl)c[n+]([O-])cc2Cl)c2ccc(OC(F)F)c(OCC3CC3)c2)c1 | 0.17 nM
26 | COc1ccc(C(=O)O[C@@H](Cc2c(Cl)c[n+]([O-])cc2Cl)c2ccc(OC(F)F)c(OCC3CC3)c2)cc1 | 0.14 nM
27 | CS(=O)(=O)Nc1ccc(C(=O)O[C@@H](Cc2c(Cl)c[n+]([O-])cc2Cl)c2ccc(OC(F)F)c(OCC3CC3)c2)cc1CO | 0.03 nM
28 | O=C(O[C@H](Cc1c(Cl)c[n+]([O-])cc1Cl)c1ccc(OC(F)F)c(OCC2CC2)c1)c1ccc(OC(F)F)c(OCC2CC2)c1 | 2.43 nM
29 | Cc1ccc(C(=O)O[C@@H](Cc2c(Cl)c[n+]([O-])cc2Cl)c2ccc(OC(F)F)c(OCC3CC3)c2)cc1 | 0.1 nM
30 | Nc1ccc(C(=O)O[C@@H](Cc2c(Cl)c[n+]([O-])cc2Cl)c2ccc(OC(F)F)c(OCC3CC3)c2)cc1OCC1CC1 | 0.09 nM
31 | COc1ccc(C(=O)O[C@@H](Cc2c(Cl)c[n+]([O-])cc2Cl)c2ccc(OC(F)F)c(OCC3CC3)c2)cc1OC | 0.07 nM
32 | COc1ccc(C(=O)O[C@@H](Cc2c(Cl)c[n+]([O-])cc2Cl)c2ccc(OC(F)F)c(OCC3CC3)c2)cc1O | 0.08 nM
33 | COc1ccc(C(=O)O[C@@H](Cc2c(Cl)c[n+]([O-])cc2Cl)c2ccc(OC(F)F)c(OCC3CC3)c2)c(NS(C)(=O)=O)c1 | 0.73 nM
34 | CS(=O)(=O)Nc1ccc(C(=O)O[C@@H](Cc2c(Cl)c[n+]([O-])cc2Cl)c2ccc(OC(F)F)c(OCC3CC3)c2)cc1OCc1ccccc1 | 0.56 nM
35 | CS(=O)(=O)Nc1ccc(C(=O)O[C@@H](Cc2c(Cl)c[n+]([O-])cc2Cl)c2ccc(OC(F)F)c(OCC3CC3)c2)cc1 | 0.05 nM
36 | Cc1cc(C(=O)O[C@@H](Cc2c(Cl)c[n+]([O-])cc2Cl)c2ccc(OC(F)F)c(OCC3CC3)c2)ccc1NS(C)(=O)=O | 0.05 nM
37 | [O-][n+]1cc(Cl)c(C[C@H](O)c2ccc(OC(F)F)c(OCC3CC3)c2)c(Cl)c1 | 9.44 nM
38 | O=C(O[C@@H](Cc1c(Cl)c[n+]([O-])cc1Cl)c1ccc(OC(F)F)c(OCC2CC2)c1)c1ccc(C(=O)O)c(OCC2CC2)c1 | 0.05 nM
39 | O=C(O[C@@H](Cc1c(Cl)cncc1Cl)c1ccc(OC(F)F)c(OCC2CC2)c1)c1ccc(OC(F)F)c(OCC2CC2)c1 | 1.9 nM
40 | CCCC(=O)OC(Cc1c(Cl)cncc1Cl)c1ccc(OC(F)F)c(OCC2CC2)c1 (racemic) | 1.74 nM
41 | O=C(Cc1ccccc1)OC(Cc1c(Cl)cncc1Cl)c1ccc(OC(F)F)c(OCC2CC2)c1 (racemic) | 1.06 nM
42 | CS(=O)(=O)Nc1cccc(C(=O)O[C@@H](Cc2c(Cl)c[n+]([O-])cc2Cl)c2ccc(OC(F)F)c(OCC3CC3)c2)c1OCC1CC1 | 0.18 nM
43 | COc1cc(C(=O)O[C@@H](Cc2c(Cl)c[n+]([O-])cc2Cl)c2ccc(OC(F)F)c(OCC3CC3)c2)ccc1NS(C)(=O)=O | 0.06 nM

System: not listed separately
Assay: n-Octanol-buffer partition coefficient, log D of the compound at pH 7.4 by shake-flask method
Details: not given

Row | SMILES | logD
44 | Cc1ccc(O)c(C(=O)N[C@H]2CC[C@@H](NC(=O)c3cc(F)cnc3Oc3ccc(F)c(F)c3)CC2)c1 [UK-500001] | 4.27
